Measured values published in ChEMBL document CHEMBL1124216, “A novel class of potential central nervous system agents. 3-Phenyl-2-(1-piperazinyl)-5H-1-benzazepines” (1988).

Assays:
Assay type in all cases: functional
Mus musculus [1] = assay: Antimaximal electroshock seizure (MES) activity in mice after peroral administration of 100 mg/kg of compound; 0/5; details: route oral
Mus musculus [2] = assay: Antireserpine activity (RES) of mice after peroral administration of mg/kg of compound; Slight inhibition (31-50%)
Mus musculus [3] = assay: Antiexploratory activity (EXPL) of mice determined by an antimex activity meter, 50 mg/kg of dose was administered perorally; No inhibition; details: route oral
Mus musculus [4] = assay: Antireserpine activity (RES) of mice after peroral administration of 100 mg/kg of compound; Moderate inhibition (51-71%); details: route oral
Canis familiaris [5] = assay: Inhibition of apomorphine induced emesis in dogs at 2 mg/kg of dose.; details: Canis lupus familiaris
How it was run: (§1)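 Beagle dogs (10-15 kg), groups of three, given compound po in a gelatin capsule; 2 h later apomorphine hydrochloride 0.3 mg/kg sc. Vomiting counted for 1 h; mean inhibition as percent of control. ED50 is the dose giving 50% inhibition of emesis, by Litchfield-Wilcoxon.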

Canis familiaris [6] = assay: Inhibition of apomorphine induced emesis in dogs when administered perorally; details: Canis lupus familiaris, po; how it was run: as §1
Mus musculus [7] = assay: Antiexploratory activity (EXPL) of mice determined by an antimex activity meter, 10 mg/kg of dose was administered perorally; details: route oral
How it was run: (§2)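 Male Std-ddY mice (20-25 g), five per dose, given compound orally in 0.5% aqueous tragacanth. Two hours later each mouse was placed in the activity-meter cage and locomotor activity was counted for 3 min. Suppression is expressed as percent inhibition of control. ED50 (dose giving 50% inhibition) calculated by Litchfield-Wilcoxon.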

Mus musculus [8] = assay: Inhibition of conditioned avoidance response in mice when administered perorally; details: po
How it was run: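 One-way active avoidance in male Std-ddY mice in a dark/light two-compartment box. Mice trained to move to the lit side on a warning stimulus to escape floor shock; groups of 10 avoiding at >80% in 10 trials. Compound po in 0.5% tragacanth. ED50 is the dose halving avoidance rate (Litchfield-Wilcoxon).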

Mus musculus [9] = assay: Concentration of compound that causes catalepsy in the mice when administered perorally; details: po
How it was run: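 Male Std-ddY mice were dosed orally, vehicle 0.5% aqueous tragacanth. At 2 h, forepaws were placed on a rod 4.5 cm high. Failure to remove the paws within 30 s in three successive trials was scored cataleptic. ED50 was the dose giving catalepsy in 50% of mice (Litchfield-Wilcoxon).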

Mus musculus [10] = assay: Concentration of compound that causes ptosis in the mice when administered perorally; details: po
How it was run: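 Five male Std-ddY mice per group were dosed orally in 0.5% aqueous tragacanth. At 2 h, eyelid closure was scored macroscopically (8 open to 0 fully closed). Group mean scores formed a dose-response curve. ED50 was the dose reducing the mean score to 50%.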

Mus musculus [11] = assay: Antiexploratory activity (EXPL) of mice determined by an antimex activity meter, when administered perorally; details: po; how it was run: as §2
Mus musculus [12] = assay: 3,4 -Dihydroxy phenylacetic acid (DOPAC) levels in mouse brain at 10 mg/kg dose.
How it was run: (§3)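 Male Std-ddY mice (20-25 g) dosed orally with compound dissolved or suspended in 0.5% aqueous tragacanth. DOPAC measured fluorometrically after purification by column chromatography on Sephadex G-10 and QAE-Sephadex. Brains from five mice per compound pooled for the determination.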

Mus musculus [13] = assay: The homovanillic acid (HVA)levels in mouse brain at 10 mg/kg of dose.
How it was run: (§4)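 Male Std-ddY mice (20-25 g) dosed orally with compound in 0.5% aqueous tragacanth (solution or suspension). Brain homovanillic acid (HVA) determined by a published method. Brains from five mice per compound pooled for one determination.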

Mus musculus [14] = assay: The homovanillic acid (HVA)levels in mouse brain at 50 mg/kg of dose.; how it was run: as §4
Mus musculus [15] = assay: Antiexploratory activity (EXPL) of mice determined by an antimex activity meter, 50 mg/kg of dose was administered perorally; details: route oral; how it was run: as §2
Mus musculus [16] = assay: 3,4 -Dihydroxy phenylacetic acid (DOPAC) levels in mouse brain at 50 mg/kg dose.; how it was run: as §3
Rattus norvegicus = assay: Inhibition of self stimulation response in rats when administered perorally.; details: po
How it was run: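 Male Wistar HLA rats (300-400 g) with chronic electrodes implanted in the lateral posterior hypothalamus; only rats lever-pressing steadily at 50-100/min were used. Compound given po in 0.5% tragacanth. Self-stimulation counted for 10 min before and 2 h after dosing. ED50 is the dose giving ≥50% rate inhibition in 50% of rats (Litchfield-Wilcoxon).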

Canis familiaris [17] = assay: Inhibition of apomorphine induced emesis in dogs at 1 mg/kg of dose.; details: Canis lupus familiaris; how it was run: as §1

Row | Structure (SMILES) | Activity (Mus musculus [1]) | Inhibition (Mus musculus [2]) | inhibition in vivo at 50 mg/kg (Mus musculus [3]) | inhibition in vivo at 100 mg/kg (Mus musculus [4]) | inhibition in vivo at 2 mg/kg (Canis familiaris [5]) | ED50 (Canis familiaris [6]) | inhibition in vivo at 10 mg/kg (Mus musculus [7]) | ED50 (Mus musculus [8]) | ED50 (Mus musculus [9]) | ED50 (Mus musculus [10]) | ED50 (Mus musculus [11]) | Control % at 10 mg/kg (Mus musculus [12]) | Control % at 10 mg/kg (Mus musculus [13]) | Control % at 50 mg/kg (Mus musculus [14]) | inhibition in vivo at 50 mg/kg (Mus musculus [15]) | Control % at 50 mg/kg (Mus musculus [16]) | ED50 (Rattus norvegicus) | inhibition in vivo at 1 mg/kg (Canis familiaris [17])
1 | Cl.Cl.OCCN1CCN(C2=Nc3ccccc3CC=C2c2cccc(Cl)c2)CC1 | 0 | 31% | < 30% | – | – | – | – | – | – | – | – | – | – | – | – | – | – | –
2 | CN1CCN(C2=Nc3ccccc3CC=C2c2cccc(Cl)c2)CC1.Cl.Cl | 0 | – | < 30% | 51% | – | – | – | – | – | – | – | – | – | – | – | – | – | –
3 | CN(C)CCCN1c2ccccc2Sc2ccc(Cl)cc21 [CHLORPROMAZINE] | – | – | – | – | 22.2% | 4.53 mg/kg | 46.3% | 5.59 mg/kg | 7.81 mg/kg | 24.9 mg/kg | 8.26 mg/kg | 232% | 203% | 304% | 90.1% | 303% | 6.68 mg/kg | –
4 | CN1CCN(C2=Nc3cc(Cl)ccc3Nc3ccccc32)CC1 [CLOZAPINE] | – | – | – | – | – | 12.6 mg/kg | 50.6% | 9.68 mg/kg | > 100 mg/kg | 15.8 mg/kg | 8.45 mg/kg | 128% | 106% | 274% | 87.8% | 324% | 77.1 mg/kg | 27.4%
